In the library only some 2.7% were active in any assay of this set; here they are far more common.
MC4R ag barr = activates human MC4R beta-arrestin recruitment | P32245 | U2OS MC4R beta-arrestin complementation, luminescence; percent of melanotan II response, DMSO zero | activation, % at 8.9 µM | 360,000 compounds, 0.98% hits;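 active = activation above a per-plate cutoff, the mean activation of sample wells on that plate plus 3 SD, cut at about 8% in these data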
Target sequence (P32245 whole entry, looked up): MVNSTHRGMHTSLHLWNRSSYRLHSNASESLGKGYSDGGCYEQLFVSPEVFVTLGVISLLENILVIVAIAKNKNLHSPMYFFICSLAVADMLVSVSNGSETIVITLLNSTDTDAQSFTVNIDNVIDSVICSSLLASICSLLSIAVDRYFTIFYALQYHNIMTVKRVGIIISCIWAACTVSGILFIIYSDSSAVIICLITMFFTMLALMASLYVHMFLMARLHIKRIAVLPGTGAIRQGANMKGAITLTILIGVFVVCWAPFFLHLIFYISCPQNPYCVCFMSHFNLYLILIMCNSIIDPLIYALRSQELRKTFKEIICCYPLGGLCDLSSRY
NTR1 ag = NTR1 (human) agonism; 330,000 compounds, 0.17% hits; AID 493036; activation, % at 20 µM; NTR1-U2OS beta-arrestin-GFP spot imaging, agonist mode; P30989;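 active = activation at or above 40% of the spot to cytoplasm intensity ratio, with at least 20 cells analyzed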;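 note: 0% = DMSO without peptide and 100% = 100 nM NTR1 peptide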
HTR2A ag = mouse HTR2A agonism via beta-arrestin recruitment. P35363. CHO-K1 mHTR2A beta-arrestin complementation, luminescence; percent of 30 µM serotonin response. activation, % at 7.6 µM. 360,000 compounds, 0.66% hits. AID 624169;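 active = activation above a run cutoff, the mean activation of all tested compounds plus 3 SD, cut at about 14% in these data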;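 note: 0% = plate median of compound wells and 100% = 30 µM serotonin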
Lipid droplet = hepatic lipid droplet formation modulation | 240,000 compounds, 0.4% hits | AID 1656 | AML12 mouse hepatocytes, oleate lipid droplets, BODIPY imaging | inhibition, % at 6.5 µM;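 active = lipid droplet intensity inhibited by at least 50%, with more than 500 cells counted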
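Technique: fluorescence imaging, 20x objective, two fields per well / Assay system: AML12 hepatocytes (mouse) / Measure: % inhibition of lipid droplet signal / Doses: 6.5 µM single-point dosing / Incubation: overnight exposure / Reagent: 100 µM oleic acid challenge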
MC4R antag cAMP = human MC4R antagonism in cAMP assay; AID 540295; inhibition, % at 6.5 µM; P32245; MC4R-expressing cells, MTII-stimulated cAMP, LANCE TR-FRET; 360,000 compounds, 0.48% hits;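 active = inhibition above its plate's cutoff, the mean of tested wells on that plate plus 3 SD, cut at about 29% in these data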;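 note: 0% = Melanotan II alone and 100% = Melanotan II plus saturating MCL0020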
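Material: U2OS-MC4R stable cell line | Reagent: Melanotan II challenge after compound preincubation | Doses: One concentration, 6.5 µM nominal | Incubation: 30-min compound preincubation, 1-h Melanotan II challenge, 1-h detection, room temperature | Signal: TR-FRET cAMP assay | Replicates: One well per compound, no replicates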
PREPL inh = inhibits the human prolyl oligopeptidase-like enzyme; AID 2751; 320,000 compounds, 0.68% hits; inhibition, % at 5.96 µM; Q4J6C6; recombinant PREPL, fluorescence polarization activity-based probe; in the data active = inhibition above about 43%;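 note: 0% = enzyme with DMSO and 100% = wells lacking enzyme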
* = called active by the depositor; x = no result shown.

SMILES	MC4R ag barr	NTR1 ag	HTR2A ag	Lipid droplet	MC4R antag cAMP	PREPL inh
COc1ccc(C(=O)NC(=S)Nc2cc3oc4ccccc4c3cc2OC)cc1	3	1	4	-1	9	9
CCOC(=O)C1=C(CSc2nccn2C)NC(=O)NC1c1ccc2c(c1)OCO2 (configuration not stated)	9.2*	-1	-1	-7	4	6
Oc1oc(-c2ccccc2)nc1/C=N/c1ccccn1	3	-3	4	-8	-5	9
O=S(=O)(Nc1ccc(-n2cccc2)cc1)c1ccccc1	1	0	-5	24	1	-9
C[C@H]1CN([C@@H](C)CO)C(=O)c2cccc(NC(=O)Nc3ccc(C(F)(F)F)cc3)c2O[C@@H]1CN(C)C(=O)Nc1ccc(F)cc1	-1	11	-10	x	18	17
Cc1cc(C)cc(OCC(=O)OC/C(O)=C(\C#N)c2nc3ccccc3[nH]2)c1	14*	1	2	-13	-5	7
N#C/C(=C(/O)COC(=O)COc1cccc(Br)c1)c1nc2ccccc2[nH]1	20*	1	-5	-6	6	-6
COc1ccc2cc3cc(C(=O)NCCC(C)C)oc3nc2c1	8.8*	-2	-9	15	11	-5
COc1ccc(-c2nc(CS(=O)CC(=O)NCCC3=CCCCC3)c(C)o2)cc1 (configuration not stated)	2	1	40*	x	9	4
CCC[C@@H](CN1CCC[C@H]1CN1C(N)=NC[C@@H]1Cc1ccccc1)N1C[C@@H](Cc2ccccc2)N(CCc2ccc(Cl)c(Cl)c2)C1=N	1	3	-12	x	18	32
CCNc1ccccc1CP(=O)(c1ccccc1)c1ccccc1O (configuration not stated)	x	3	x	20	x	51*
O=C(NCc1ccc2c(c1)OCO2)c1c(-c2ccccc2)sc2ccccc12	21*	0	5	x	7	15
Cc1ccccc1C(=O)Nc1nc(SCc2ccc(Cl)cc2)n[nH]1	8.7*	6	-2	-15	-9	8
O=C1COc2ccc(C(=O)COC(=O)Cc3ccc(Cl)cc3)cc2N1	0	0	1	1	17	2
C=CCc1cccc2cc(C(=O)OCC(=O)c3ccccc3)c(=O)oc12	9.5*	0	-3	7	6	15
C=CCN(CC(=O)Nc1cccnc1)S(=O)(=O)c1ccc(Cl)cc1	-1	-1	9	x	4	10
CC(=O)NCCc1ccc(C(=O)CSc2nnc(C3CC3)n2C2CC2)cc1	-3	0	4	x	15	13
COc1ccc2c(c1)N(C)/C(=C/c1cccc[n+]1C)S2	0	-2	-1	-50	-11	23
Cc1nc(N/N=C/c2ccccc2)nc(N(C)c2ccccc2)c1[N+](=O)[O-]	10*	2	0	x	4	1
Cc1onc(-c2ccccc2Cl)c1C(=O)N1C=CC(C(F)(F)Cl)=NCC1	-3	5	24*	x	-3	-1
CCCOc1ccc(-c2c(C(=O)N/N=C(\C)COc3ccccc3)nnn2-c2nonc2N)cc1	-3	1	-5	17	17	10
Cc1c2cnn(CC(=O)Nc3c(F)c(F)cc(F)c3F)c(=O)c2c(C)n1Cc1ccccc1F	25*	0	-3	0	22	4
CC(=O)Nc1cc(-c2cccc(C(=O)N(C)C)c2)cn2c(-c3ccc(F)cc3)cnc12	9.0*	x	-5	x	10	x
CC(=O)Nc1cc(-c2cccc(C(=O)N(C)C)c2)cn2c(-c3cccc(C(=O)N(C)C)c3)cnc12	1	x	-2	x	17	x
Cc1onc(-c2ccccc2)c1C(=O)NCc1ccc2c(c1)OCO2	0	0	1	x	18	5
SMILES	MC4R ag barr	NTR1 ag	HTR2A ag	Lipid droplet	MC4R antag cAMP	PREPL inh
C=CCc1ccccc1OCC(O)CN1CCN(c2ccc(OC)cc2)CC1 (configuration not stated)	8.7*	3	-5	x	22	16
O=C1Nc2ccc(Br)cc2/C1=C/C(=O)c1ccc2c(c1)OCO2	-5	55*	3	2	-4	-59
COc1ccc(C(=O)Nc2ccc(Nc3ccccc3)cc2)cc1Br	9.4*	8	-6	x	-3	15
O=[N+]([O-])c1ccc(Nc2ccccc2)c2nonc12	-3	2	-4	-30	-7	17
Cc1ccccc1OCc1nnc(SCC(=O)Nc2ccc3nc(SCC(=O)NC(C)(C)C)sc3c2)n1C	11*	8	-3	-15	0	-3
CCn1c(-c2csc3c2CCC(C)C3)n[nH]c1=S (configuration not stated)	-1	3	-4	6	-4	2
CC(c1ccco1)N(C(=O)c1cc(Cl)cc(Cl)c1)c1ccccn1 (configuration not stated)	-1	2	4	1	7	5
Cc1cccc(N2CCN(C(=O)c3c(Cl)cnn3C)CC2)c1C	-4	1	1	-3	8	-2
C=CS(=O)(=O)c1ccc(Oc2ccc(S(=O)(=O)C=C)cc2)cc1	-2	66*	2	-16	14	7
Cc1ccc(OCC(=O)N/N=C/c2cn[nH]c2-c2ccc(Cl)c(Cl)c2)cc1	8.7*	14	-7	x	15	-39
CCn1c2ccccc2c2cc(NC(=O)CSc3nnnn3-c3ccccc3)ccc21	8.7*	-1	-3	24	7	22
COC(=O)c1cc(C(=O)Nc2cc(C)on2)cc([N+](=O)[O-])c1	1	-1	-1	-1	2	-1
Cc1cc(Br)ccc1SCC(=O)OCC(O)=C(C#N)c1nc2ccccc2[nH]1	6	x	-1	x	7	x
CCCCOC(=O)c1ccc(NC(=O)/C=C/c2cccs2)cc1	4	12	-4	65*	-1	-8
COc1ccccc1CNC(=O)C(=O)NCC1OCCCN1S(=O)(=O)c1cccs1 (configuration not stated)	-2	1	17*	14	10	-3
CCCCN(C=O)c1c(CC)nc2c(OCC(=O)C(C)(C)C)cccn12	-1	x	10	x	2	x
Cc1cccc(OCC(=O)NCC(=O)N/N=C/c2cc(Br)cc(Br)c2O)c1	1	52*	3	-42	10	10
Cc1cc(-n2c(SCC(=O)Nc3ccc(Br)cc3)nc3n[nH]c(C)c3c2=N)ccc1Cl	19*	8	-3	-1	16	10
CCN(CC)C(=O)C1=C(C)N(Cc2ccc(C(C)(C)C)cc2)C(=O)C(CC(=O)NC2CCCC2)C1 (configuration not stated)	4	x	0	x	15	x
Cc1ncc([N+](=O)[O-])n1CC(=O)Nc1cc(Cl)ccc1Cl	-2	0	-2	-9	4	19

Assay outcomes: PubChem BioAssay, several laboratories
